Experimental findings from paper PMC11850876 (Scientific Reports, 2025) are described below.

One may read the IC50 as the concentration that inhibits the measured activity by half.

Read-outs that look alike come from different tables or passages of the source.

A short description of test [1]: DPPH radical scavenging assay. The following applies: read-out: DPPH radical scavenging IC50 ± SD; DPPH 0.1 mM in MeOH, 60 min, 517 nm. A digest of the protocol:
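Each test compound was prepared at 1.0 mg/mL in DMSO and mixed 1:1 by volume with 0.1 mM DPPH in MeOH. The mixture was kept in the dark at RT for 60 min. Absorbance was read at 517 nm against a DPPH control. % scavenging = (Abs control − Abs sample)/Abs control × 100.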
(Loss of DPPH colour is used to gauge radical scavenging.)

The test system of test [2] is MCF-7 breast cancer cell line. The test can be described thus: MTT cytotoxicity assay, MCF-7. The settings on record: for IC50: Homo sapiens; for Selectivity Index (SI) 48 h: IC50 MCF-10 A / IC50 MCF-7, 48 h; for Selectivity Index (SI) 72 h: IC50 MCF-10 A / IC50 MCF-7, 72 h. The format is cell-based, human. In outline:
(§1)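 Cells came from the Pasteur Institute, Tehran, and were seeded at 5 × 10^4 cells/well. After 24 h, four concentrations of test compound were added in triplicate, with medium-only and 0.5% DMSO controls. Exposure was 48 and 72 h. MTT formazan was dissolved in DMSO and read at 570 nm. IC50 was taken from % inhibition (mean ± SD, n=3). SI = IC50 MCF-10 A / IC50 MCF-7.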
On the technique in general: Tetrazolium assays rely on reduction of a dye to a coloured formazan, in cell work by metabolically active cells.

The subject of test [3] is healthy human breast epithelial (MCF-10 A) cell line. The test can be described thus: MTT cytotoxicity assay, MCF-10 A. The test is classed as cell-based. In outline: as §1
Where [4] appears, read: MCF7, 48 h, read-out: IC50 ±SD MCF-7 48 h.
[5] abbreviates: MCF7, 72 h, read-out: IC50 ±SD MCF-7 72 h.
The mark [6] stands for this setting: 48 h, read-out: IC50 ±SD MCF-10 A 48 h.
Setting [7] is: 72 h, read-out: IC50 ±SD MCF-10 A 72 h.

Regarding `O=C1O[C@H]([C@@H](O)CO)C(O)=C1O` [ascorbic acid, reference compound], the IC50 in test [1] was found to be 13.6 ± 0.38 µM.
In the case of `COc1cccc2c1C(=O)c1c(O)c3c(c(O)c1C2=O)C[C@@](O)(C(=O)CO)C[C@@H]3O[C@H]1C[C@H](N)[C@H](O)[C@H](C)O1` [Doxorubicin, reference compound], the half-inhibitory concentration (IC50) in test [2] (setting [4]) was 3.42 ± 0.1 µM; in test [2] (setting [5]) it was 0.68 ± 0.1 µM; in test [3] (setting [6]) it was 13.2 ± 0.1 µM; in test [3] (setting [7]), 2.85 ± 0.1 µM. Besides, the “Selectivity Index (SI) 48 h” value in test [2] is on record as 3.86. The “Selectivity Index (SI) 72 h” value in test [2] amounted to 4.20.
For the compound `NC(=S)N/N=C/c1cc(/N=N/c2ccc(S(N)(=O)=O)cc2)ccc1O` [Compound 3j, 2-((E)-2-hydroxy-5-((E)-(4-sulfamoylphenyl)diazenyl)benzylidene)hydrazine-1-carbothioamide], the IC50 in test [1] was 12.4 ± 0.55 µM; in test [2] (setting [4]), 6.52 ± 0.007 µM; in test [2] (setting [5]), 5.27 ± 0.006 µM; in test [3] (setting [6]), 17.43 ± 0.019 µM; in test [3] (setting [7]) it was 11.26 ± 0.008 µM. For the same compound, the “Selectivity Index (SI) 48 h” value in test [2] is 2.67. For the same compound, the “Selectivity Index (SI) 72 h” value in test [2] is given as 2.13.
In the case of `COc1ccc(/N=C/c2cc(/N=N/c3ccc(S(N)(=O)=O)cc3)ccc2O)cc1` [Compound 3f, 4-((E)-(4-hydroxy-3-((E)-((4-methoxyphenyl)imino)methyl)phenyl)diazenyl)benzenesulfonamid], the IC50 is 14 ± 1.45 µM in test [1]; 8.94 ± 0.013 µM in test [2] (setting [4]); 7.62 ± 0.018 µM in test [2] (setting [5]); 11.01 ± 0.016 µM in test [3] (setting [6]); 2.67 ± 0.009 µM in test [3] (setting [7]). Also, the “Selectivity Index (SI) 48 h” value in test [2] turned out to be 1.23. Also, the “Selectivity Index (SI) 72 h” value in test [2] was 0.35.
As to `NS(=O)(=O)c1ccc(/N=N/c2ccc(O)c(/C=N/c3ccccc3O)c2)cc1` [Compound 3c, 4-((E)-(4-hydroxy-3-((E)-((2hydroxyphenyl)imino)methyl)phenyl)diazenyl)benzenesulfonamide], the IC50 was determined as 13.6 ± 0.95 µM in test [1]; 21.16 ± 0.014 µM in test [2] (setting [4]); 9.26 ± 0.002 µM in test [2] (setting [5]); 16.82 ± 0.01 µM in test [3] (setting [6]); 2.23 ± 0.001 µM in test [3] (setting [7]). Further, the “Selectivity Index (SI) 48 h” value in test [2] came out at 0.79. Moreover, in test [2], the “Selectivity Index (SI) 72 h” value is given as 0.24.
For `NS(=O)(=O)c1ccc(/N=N/c2ccc(O)c(/C=N/c3ccc(O)cc3)c2)cc1` [Compound 3a, 4-((E)-(4-hydroxy-3-((E)-((4-hydroxyphenyl)imino)methyl)phenyl)diazenyl)benzenesulfonamide], the IC50 in test [1] amounted to 13.2 ± 0.74 µM; in test [2] (setting [4]), 10.9 ± 0.005 µM; in test [2] (setting [5]), 9.49 ± 0.012 µM; in test [3] (setting [6]), 11.18 ± 0.012 µM; in test [3] (setting [7]), 1.98 ± 0.002 µM. For the same compound, in test [2], the “Selectivity Index (SI) 48 h” value is on record as 1.02. Besides, the “Selectivity Index (SI) 72 h” value in test [2] was 0.20.
